This is an account of results in ChEMBL document CHEMBL4431385, “Substituted tetracyclic indole core derivatives of HCV NS5A inhibitor MK-8742” (Bioorg Med Chem Lett, 2016).

For assay [1], the target named is T1, Nonstructural protein 5A (Hepatitis C virus) (UniProt Q5L478).
T1 sequence (whole entry): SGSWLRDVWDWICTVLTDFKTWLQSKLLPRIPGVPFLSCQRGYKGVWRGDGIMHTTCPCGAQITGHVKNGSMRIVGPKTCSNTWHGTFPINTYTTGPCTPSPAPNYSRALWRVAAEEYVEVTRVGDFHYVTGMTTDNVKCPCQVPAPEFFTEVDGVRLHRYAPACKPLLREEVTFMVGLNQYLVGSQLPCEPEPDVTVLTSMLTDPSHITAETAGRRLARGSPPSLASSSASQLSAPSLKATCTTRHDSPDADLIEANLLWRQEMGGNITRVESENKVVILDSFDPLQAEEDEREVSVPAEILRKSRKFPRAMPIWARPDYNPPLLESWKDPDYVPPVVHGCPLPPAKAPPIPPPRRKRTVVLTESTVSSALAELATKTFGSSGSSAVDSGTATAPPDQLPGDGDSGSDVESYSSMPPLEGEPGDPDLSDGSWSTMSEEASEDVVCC
In words: Inhibition of HCV GT3a NS5A assessed as suppression of replicon RNA level by real-time PCR analysis. As to conditions: Hepatitis C virus subtype 3a.

The target of assay [2] is T1, Nonstructural protein 5A (Hepatitis C virus). The assay is described as follows: Inhibition of HCV GT1a NS5A assessed as suppression of replicon RNA level by real-time PCR analysis. The note with it: Hepatitis C virus subtype 1a.
Assay [3] relates to Nonstructural protein 5A (Hepatitis C virus), Q5L478 [UNDEFINED MUTATION]. The assay is described as follows: Inhibition of HCV GT1a NS5A L31V mutant assessed as suppression of replicon RNA level by real-time PCR analysis. The note with it: Hepatitis C virus subtype 1a.
Assay [4] deals with T2, Nonstructural protein 5A (Hepatitis C virus), Q5L478 [Y93H].
T2 sequence (whole entry): T1 sequence (whole entry) with Y93H
In words: Inhibition of HCV GT1a NS5A Y93H mutant assessed as suppression of replicon RNA level by real-time PCR analysis. As to conditions: Hepatitis C virus subtype 1a.

Assay [5] concerns the target T1, Nonstructural protein 5A (Hepatitis C virus). In words: Inhibition of HCV GT2b NS5A assessed as suppression of replicon RNA level by real-time PCR analysis. As to conditions: Hepatitis C virus subtype 2b. A digest of the protocol: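 GT2b replicon, which carries the naturally occurring NS5A 31M resistance-associated variant; potency given as EC90 in nM.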
The target is the same in assay [6]. The assay is described as follows: Inhibition of HCV GT1b NS5A assessed as suppression of replicon RNA level by real-time PCR analysis. The note with it: Hepatitis C virus subtype 1b.

Where a chain is given by its changes, count along the chain named.

For the molecule `COC(=O)N[C@H](C(=O)N1C[C@H](F)C[C@H]1c1ncc(-c2cc(F)c3c(c2)OC(c2cccc(OC(C)C)c2)n2c-3cc3cc(-c4cnc([C@@H]5C[C@@H](F)CN5C(=O)[C@@H](NC(=O)OC)C(C)C)[nH]4)ccc32)[nH]1)C(C)C` (stereo partly specified), the EC90 in assay [1] was 1 nM; in assay [2] it was 0.01 nM; in assay [3], 4 nM; in assay [4], 0.1 nM; in assay [5] it was 122 nM.

For `CCOc1cccc(C2Oc3cc(-c4cnc([C@@H]5CCCN5C(=O)[C@@H](NC(=O)OC)C(C)C)[nH]4)cc(F)c3-c3cc4cc(-c5cnc([C@@H]6CCCN6C(=O)[C@@H](NC(=O)OC)C(C)C)[nH]5)ccc4n32)c1` (stereo partly specified), the concentration for an effect of 90% (EC90) came to 0.02 nM in assay [1]; 0.01 nM in assay [2]; 0.2 nM in assay [3]; 2 nM in assay [4]; 8 nM in assay [5].

As to `CCOc1cccc(C2Oc3cc(-c4cnc([C@@H]5CCCN5C(=O)[C@@H](NC(=O)OC)C(C)C)[nH]4)ccc3-c3cc4cc(-c5cnc([C@@H]6CCCN6C(=O)[C@@H](NC(=O)OC)C(C)C)[nH]5)ccc4n32)c1` (stereo partly specified), the 90% effect concentration (EC90) in assay [1] came out at 0.2 nM; in assay [2], 0.02 nM; in assay [3], 0.9 nM; in assay [4], 16 nM; in assay [5] it was 22 nM.

On to `COC(=O)N[C@H](C(=O)N1CCC[C@H]1c1ncc(-c2ccc3c(c2)OC(c2cc(Cl)cc(OC)c2)n2c-3cc3cc(-c4cnc([C@@H]5CCCN5C(=O)[C@@H](NC(=O)OC)C(C)C)[nH]4)ccc32)[nH]1)C(C)C` (mixture of isomers), for which the EC90 amounted to 0.8 nM in assay [1]; 0.03 nM in assay [2]; 0.2 nM in assay [3]; 15 nM in assay [4]; 202 nM in assay [5].

On to `COC(=O)N[C@H](C(=O)N1CCC[C@H]1c1ncc(-c2ccc3c(c2)cc2n3C(c3cccc(OC(C)C)c3)Oc3cc(-c4cnc([C@@H]5C[C@@H](F)CN5C(=O)[C@@H](NC(=O)OC)C(C)C)[nH]4)cc(F)c3-2)[nH]1)C(C)C` (stereo partly specified), for which the EC90 in assay [1] was 0.07 nM; in assay [2], 0.01 nM; in assay [3] it was 0.6 nM; in assay [4], 0.9 nM; in assay [5], 28 nM.

In the case of `COC(=O)N[C@H](C(=O)N1C[C@H](F)C[C@H]1c1ncc(-c2cc(F)c3c(c2)OC(c2cccc(O[C@@H]4CCOC4)c2)n2c-3cc3cc(-c4cnc([C@@H]5C[C@@H](F)CN5C(=O)[C@@H](NC(=O)OC)C(C)C)[nH]4)ccc32)[nH]1)C(C)C` (mixture of isomers), the EC90 was 2 nM in assay [1]; 0.04 nM in assay [2]; 7 nM in assay [3]; 1 nM in assay [4]; 2 nM in assay [5].

Turning to `COC(=O)N[C@H](C(=O)N1CCC[C@H]1c1ncc(-c2cc(F)c3c(c2)OC(c2cccc(OC(C)C)c2)n2c-3cc3cc(-c4cnc([C@@H]5CCCN5C(=O)[C@@H](NC(=O)OC)C(C)C)[nH]4)ccc32)[nH]1)C(C)C` (stereo partly specified), the EC90 is 0.05 nM in assay [1]; 0.01 nM in assay [2]; 0.2 nM in assay [3]; 6 nM in assay [4]; 18 nM in assay [5].

On to `COC(=O)N[C@H](C(=O)N1CCC[C@H]1c1ncc(-c2ccc3c(c2)OC(c2cccc(OC(C)C)c2)n2c-3cc3cc(-c4cnc([C@@H]5CCCN5C(=O)[C@@H](NC(=O)OC)C(C)C)[nH]4)ccc32)[nH]1)C(C)C` (stereo partly specified), for which the 90% effect concentration (EC90) amounted to 0.08 nM in assay [1]; 0.01 nM in assay [2]; 0.5 nM in assay [3]; 34 nM in assay [4]; 145 nM in assay [5].

On to `COC(=O)N[C@H](C(=O)N1CCC[C@H]1c1ncc(-c2ccc3c(c2)OC(c2cc(OC)cc(OC)c2)n2c-3cc3cc(-c4cnc([C@@H]5CCCN5C(=O)[C@@H](NC(=O)OC)C(C)C)[nH]4)ccc32)[nH]1)C(C)C` (stereo partly specified), for which the EC90 came to 0.08 nM in assay [1]; 0.004 nM in assay [2]; 0.3 nM in assay [3]; 8 nM in assay [4]; 11 nM in assay [5].

Regarding `COC(=O)N[C@H](C(=O)N1CCC[C@H]1c1ncc(-c2ccc3c(c2)OCn2c-3cc3c(F)c(-c4cnc([C@@H]5CCCN5C(=O)[C@@H](NC(=O)OC)C(C)C)[nH]4)ccc32)[nH]1)C(C)C`, the 90% effect concentration (EC90) was more than 0.5 nM in assay [6] and more than 0.8 nM in assay [2].

Consider `CCOc1cccc(C2Oc3cc(-c4cnc([C@@H]5C[C@@H](F)CN5C(=O)[C@@H](NC(=O)OC)C(C)C)[nH]4)cc(F)c3-c3cc4cc(-c5cnc([C@@H]6CCCN6C(=O)[C@@H](NC(=O)OC)C(C)C)[nH]5)ccc4n32)c1` (stereo partly specified), for which the 90% effect concentration (EC90) in assay [1] came out at 0.1 nM; in assay [2], 0.01 nM; in assay [4] it was 0.4 nM; in assay [5], 17 nM.

In the case of `COC(=O)N[C@H](C(=O)N1CCC[C@H]1c1ncc(-c2cc(F)c3c(c2)OC(c2cc(OC)cc(OC)c2)n2c-3cc3cc(-c4cnc([C@@H]5CCCN5C(=O)[C@@H](NC(=O)OC)C(C)C)[nH]4)ccc32)[nH]1)C(C)C` (stereo partly specified), the 90% effect concentration (EC90) in assay [1] was 0.06 nM; in assay [2], 0.004 nM; in assay [3] it was 0.1 nM; in assay [4], 3 nM; in assay [5] it was 0.6 nM.

Regarding `COC(=O)N[C@H](C(=O)N1CCC[C@H]1c1ncc(-c2cc(F)c3c(c2)OC(c2ccc(OC)cc2)n2c-3cc3cc(-c4cnc([C@@H]5CCCN5C(=O)[C@@H](NC(=O)OC)C(C)C)[nH]4)ccc32)[nH]1)C(C)C` (stereo partly specified), the EC90 in assay [2] came to 0.01 nM; in assay [3] it was 0.2 nM; in assay [4] it was 3 nM; in assay [5] it was 5 nM.

As to `COC(=O)N[C@H](C(=O)N1CCC[C@H]1c1ncc(-c2ccc3c(c2)cc2n3C(c3cccc(OC(F)(F)F)c3)Oc3cc(-c4cnc([C@@H]5C[C@@H](F)CN5C(=O)[C@@H](NC(=O)OC)C(C)C)[nH]4)ccc3-2)[nH]1)C(C)C` (stereo partly specified), the EC90 in assay [2] came to 0.02 nM; in assay [3] it was 1.8 nM; in assay [4], 1.7 nM; in assay [5], 48 nM.

With `COC(=O)N[C@H](C(=O)N1CCC[C@H]1c1ncc(-c2cc3c(c(-c4ccccc4)c2)-c2cc4cc(-c5cnc([C@@H]6CCCN6C(=O)[C@@H](NC(=O)OC)C(C)C)[nH]5)ccc4n2CO3)[nH]1)C(C)C`, the concentration for an effect of 90% (EC90) in assay [1] is 47 nM; in assay [2] it was 1 nM; in assay [3] it was 1 nM; in assay [4], 250 nM; in assay [5], 108 nM.

Regarding `COC(=O)N[C@H](C(=O)N1CCC[C@H]1c1ncc(-c2ccc3c(c2)cc2n3C(c3cccc(OC(F)F)c3)Oc3cc(-c4cnc([C@@H]5C[C@@H](F)CN5C(=O)[C@@H](NC(=O)OC)C(C)C)[nH]4)cc(F)c3-2)[nH]1)C(C)C` (stereo partly specified), the concentration for an effect of 90% (EC90) in assay [1] was 0.2 nM; in assay [2] it was 0.002 nM; in assay [3], 0.7 nM; in assay [4], 0.3 nM; in assay [5], 22 nM.

On to `COC(=O)N[C@H](C(=O)N1CCC[C@H]1c1ncc(-c2cc3c(c(C4CC4)c2)-c2cc4cc(-c5cnc([C@@H]6CCCN6C(=O)[C@@H](NC(=O)OC)C(C)C)[nH]5)ccc4n2CO3)[nH]1)C(C)C`, for which the EC90 turned out to be 74 nM in assay [1]; 0.7 nM in assay [2]; 0.7 nM in assay [3]; 890 nM in assay [4]; 454 nM in assay [5].

As for `COC(=O)N[C@H](C(=O)N1CCC[C@H]1c1ncc(-c2ccc3c(c2)OC(c2ccc(OC)cc2)n2c-3cc3cc(-c4cnc([C@@H]5CCCN5C(=O)[C@@H](NC(=O)OC)C(C)C)[nH]4)ccc32)[nH]1)C(C)C` (stereo partly specified), the figures for the concentration for an effect of 90% (EC90) in assay [2], in assay [4] and in assay [5] were 0.04 nM, 82 nM and 15 nM, respectively.

On to `CCOc1cccc(C2Oc3cc(-c4cnc([C@@H]5C[C@@H](F)CN5C(=O)[C@@H](NC(=O)OC)C(C)C)[nH]4)cc(F)c3-c3cc4cc(-c5cnc([C@@H]6C[C@@H](F)CN6C(=O)[C@@H](NC(=O)OC)C(C)C)[nH]5)ccc4n32)c1` (stereo partly specified), for which the 90% effect concentration (EC90) amounted to 0.6 nM in assay [1]; 0.01 nM in assay [2]; 3 nM in assay [3]; 0.2 nM in assay [4]; 69 nM in assay [5].

For the molecule `COC(=O)N[C@H](C(=O)N1C[C@H](F)C[C@H]1c1ncc(-c2cc(F)c3c(c2)OC(c2ccc(OC(F)(F)F)cc2)n2c-3cc3cc(-c4cnc([C@@H]5C[C@@H](F)CN5C(=O)[C@@H](NC(=O)OC)C(C)C)[nH]4)ccc32)[nH]1)C(C)C` (stereo partly specified), the EC90 in assay [1] is 1 nM; in assay [2], 0.01 nM; in assay [4] it was 0.2 nM; in assay [5], 35 nM.
